Only some compounds are listed: those with a hit (about 3.5% of all), similar ones and a draw of the others.
MrgX1 antagonist – antagonists of human MrgX1 receptor | MRGX1-HEK293 calcium flux, Fluo-4, BAM8-22 antagonism; hits give low values | B-score at 10 µM | 1.3% of 310,000 active | AID 588676;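 active means calcium-response B-score plate-corrected more than 3 library SD below zero, starting fluorescence within 5 deviations, no agonist response on first addition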;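 further: peak minus trough fluorescence over baseline after final BAM8-22 challenge near maximal dose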
Target sequence (Q96LB2 whole entry, looked up): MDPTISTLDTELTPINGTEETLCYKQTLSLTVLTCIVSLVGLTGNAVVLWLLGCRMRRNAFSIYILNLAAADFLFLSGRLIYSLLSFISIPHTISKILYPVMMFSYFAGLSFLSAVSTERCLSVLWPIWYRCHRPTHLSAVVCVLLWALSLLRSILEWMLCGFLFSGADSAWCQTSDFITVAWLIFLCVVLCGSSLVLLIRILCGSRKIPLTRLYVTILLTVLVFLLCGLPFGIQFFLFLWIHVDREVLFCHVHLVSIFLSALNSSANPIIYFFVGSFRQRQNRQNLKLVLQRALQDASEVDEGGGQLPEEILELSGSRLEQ
RGS4 act – RGS4 potentiation or activation; HEK293 M3R/inducible RGS4, carbachol calcium flux Fluo4; hits give low values; B-score at 10 µM; 0.92% of 310,000 active; AID 463111;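 active means B-score of the integrated calcium signal more than 4 SD below the library mean, with starting fluorescence not abnormally high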;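 further: negative B-score means reduced calcium response which marks RGS4 activation or potentiation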
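System – HEK293 FlpIn-TREx cells, stable M3R, doxycycline-inducible RGS4 · Reagent – ECmax carbachol challenge · Times – compound preincubation 20 min at room temperature before agonist · Technique – Fluo4 fluorescence kinetic imaging of calcium · Measure – B score of integrated Fluo4 ratio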
RGS4 block – inhibitors of human RGS4; P49798; HEK293 M3R/RGS4 inducible, Fluo-4 calcium flux; hits give high values; triggered by carbachol at its EC20; B-score at 10 µM; 0.45% of 310,000 active; AID 463165;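 active means B-score, a plate-corrected calcium signal, over three deviations above library mean, with baseline fluorescence within five deviations of library mean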;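 further: RGS4 expression induced by doxycycline in cells with stable M3 receptor; B-score is computed from the integrated fluorescence ratio over baseline after carbachol; higher B-score means a larger calcium signal and so more RGS4 inhibition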
Target sequence (P49798 whole entry, looked up): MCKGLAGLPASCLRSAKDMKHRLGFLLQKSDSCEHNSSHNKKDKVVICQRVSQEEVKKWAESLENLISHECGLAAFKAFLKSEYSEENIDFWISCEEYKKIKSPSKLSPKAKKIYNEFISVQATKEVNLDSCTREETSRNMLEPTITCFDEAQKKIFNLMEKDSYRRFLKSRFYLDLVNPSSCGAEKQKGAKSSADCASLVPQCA
MrgX1 agonist – human MrgX1 receptor agonism, primary screen; Q96LB2; MrgX1-HEK293 cells, Fluo-4 calcium fluorescence, agonist mode; hits give high values; B-score at 10 µM; 0.44% of 310,000 active; AID 588627;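 active means calcium response B-score plate-corrected fluorescence ratio at least 3 library SD, with starting fluorescence B-score inside 5 SD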
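Assay system: stable human MrgX1 HEK293 cell line. Quantity: 15,000 cells per well. Schedule: cells plated overnight, dye loaded 0.5 h 37 °C, 0.5 h room temperature. Detection: Fluo-4 NW calcium-flux fluorescence, kinetic read. Read-out basis: peak-minus-minimum fluorescence over baseline, converted to B scores. Control set: positive and negative control wells on each plate.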
MrgX1 allo act – human MrgX1 positive allosteric modulation, primary screen; Q96LB2; MrgX1-HEK293, Fluo-4 calcium flux, FDSS; hits give high values; B-score at 10 µM; 0.63% of 310,000 active;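 active means plate-corrected calcium response at least 3 library SD above typical, normal starting fluorescence, not activating the receptor alone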;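 further: compound read alongside a low EC10 to EC30 dose of BAM8-22 agonist; peak minus trough fluorescence over baseline measured at the second addition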
MrgX1 ant reconf – reconfirmed antagonist of human MrgX1 receptor signaling; shares compounds with MrgX1 antagonist; MrgX1-HEK293, BAM8-22 calcium flux, Fluo-4; hits give low values; remaining BAM8-22 calcium response % of control (hits give low values), % at 10 µM; 19% of 2,300 active; AID 602420;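 active means remaining agonist calcium response no higher than 100% minus 3 SD of agonist-only control wells, with starting fluorescence near control levels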;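 further: agonist BAM8-22 given at a near maximal EC90 to ECmax level; peak minus minimum fluorescence divided by baseline after agonist addition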
HEK293 Ca flux – activity in parental HEK293 cells lacking MrgX1. AID 624111. shares compounds with MrgX1 antagonist. 2% of 4,000 active. fluorescence ratio F(max-min)/F0 at 10 µM. Fluo-4 calcium fluorescence, FDSS;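 active means duplicate-averaged calcium fluorescence ratio at least three times the standard deviation of buffer wells, a nonspecific response in parental cells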
HEK293 Ca counter – MrgX1 allosteric activator counter-screen hit in parental HEK293 cells; shares compounds with MrgX1 antagonist; parental HEK293 calcium flux, Fluo-4 fluorescence ratio; hits give high values; fluorescence ratio F(max-min)/F0 at 10 µM; 0.4% of 4,000 active;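 active means calcium fluorescence ratio, averaged over duplicates, at least 3 SD of the buffer-well ratio, meaning a nonspecific response in receptor-free cells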;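 further: untransfected parental HEK293 lacking MrgX1 used as counterscreen for MrgX1 allosteric activators; fluorescence change taken during the second addition on a kinetic imager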
HEK293 Ca cntr2 – MrgX1 activator counter-screen hit in parental HEK293 cells. shares compounds with MrgX1 antagonist. Fluo-4 calcium fluorescence (FDSS); hits give high values. fluorescence ratio F(max-min)/F0 at 10 µM. 8.7% of 4,000 active;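 active means calcium fluorescence ratio at least three times the spread of buffer wells, meaning a non-specific response in parental cells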
* hit, by the source's call.

For CC(C)(C)c1ccc(OCCC(=O)NNC(=O)c2ccncc2)cc1 the results were MrgX1 antagonist inactive, RGS4 act inactive, RGS4 block inactive, MrgX1 agonist inactive and MrgX1 allo act inactive.
`COc1ccc(S(=O)(=O)Nc2ccc(-n3cccc3)cc2)cc1` gave MrgX1 antagonist inactive, RGS4 act inactive, RGS4 block inactive, MrgX1 agonist inactive and MrgX1 allo act inactive.
O=C(COc1cccc2ccccc12)Nc1ccc(Cl)cc1C(=O)O was read as MrgX1 antagonist -7.5*, RGS4 act inactive, RGS4 block inactive, MrgX1 agonist inactive, MrgX1 allo act inactive, MrgX1 ant reconf 74%*, HEK293 Ca flux inactive, HEK293 Ca counter inactive and HEK293 Ca cntr2 inactive.
Cc1ccc(C(c2nnnn2C2CCCC2)N2c3ccccc3CC2C)cc1 (configuration not stated) was read as MrgX1 antagonist inactive, RGS4 act inactive, RGS4 block inactive, MrgX1 agonist inactive and MrgX1 allo act inactive.
For Cc1cc(SCC(=O)Nc2cccc(S(N)(=O)=O)c2)c(C)cc1Br the results were MrgX1 antagonist -9.8*, RGS4 act inactive, RGS4 block inactive, MrgX1 agonist inactive, MrgX1 allo act inactive, MrgX1 ant reconf inactive, HEK293 Ca flux inactive, HEK293 Ca counter inactive and HEK293 Ca cntr2 inactive.
COc1ccc(C(=O)COC(=O)Cc2n[nH]c(=O)c3ccccc23)c(OC)c1 was read as MrgX1 antagonist -8.2*, RGS4 act inactive, RGS4 block inactive, MrgX1 agonist inactive, MrgX1 allo act inactive, MrgX1 ant reconf inactive, HEK293 Ca flux inactive, HEK293 Ca counter inactive and HEK293 Ca cntr2 inactive.
Fc1ccccc1Cc1noc(CN2CCN(c3ccc(Cl)cn3)CC2)n1 was read as MrgX1 antagonist inactive, RGS4 act inactive, RGS4 block inactive, MrgX1 agonist inactive and MrgX1 allo act inactive.
Screening Cn1c(=O)c2c(ncn2CCOc2ccc(Br)cc2)n(C)c1=O returned MrgX1 antagonist inactive, RGS4 act inactive, RGS4 block inactive, MrgX1 agonist inactive and MrgX1 allo act inactive.
`N=C(N)SCc1ccc(O)c([N+](=O)[O-])c1` gave MrgX1 antagonist inactive, RGS4 act inactive, RGS4 block inactive, MrgX1 agonist inactive and MrgX1 allo act inactive.
C=C(C)CSc1nc(C)c(Cc2ccccc2)c(=O)[nH]1 was read as MrgX1 antagonist -6.7*, RGS4 act inactive, RGS4 block inactive, MrgX1 agonist inactive, MrgX1 allo act inactive, MrgX1 ant reconf 85%*, HEK293 Ca flux inactive, HEK293 Ca counter inactive and HEK293 Ca cntr2 inactive.
Cc1ccc(OCC(=O)N2CCN(c3nnc(-c4ccc(C)cc4)c4ccccc34)CC2)cc1 was read as MrgX1 antagonist inactive, RGS4 act inactive, RGS4 block inactive, MrgX1 agonist inactive and MrgX1 allo act inactive.
For O=C(CN(C(=O)c1csnn1)c1ccc(F)c(Cl)c1)NCc1ccc2c(c1)OCO2 the results were MrgX1 antagonist inactive, RGS4 act inactive, RGS4 block inactive, MrgX1 agonist inactive and MrgX1 allo act inactive.
CCCCS(=O)(=O)N1CCN(S(=O)(=O)c2ccc(Cl)s2)CC1 was read as MrgX1 antagonist inactive, RGS4 act inactive, RGS4 block inactive, MrgX1 agonist inactive and MrgX1 allo act inactive.
